Assay [1] is described as follows: Inhibition of Vibrio cholerae alpha carbonic anhydrase incubated for 30 mins prior to testing measured for 10 to 100 secs by phenol red-based stopped-flow CO2 hydration assay. An outline of the steps:
(§1)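 Stopped-flow CO2 hydrase assay on the α, β and γ isoforms of V. cholerae CA. KI values are the mean of 3 independent assays, with errors of ±5–10% of the reported values.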

Assay [2] is described as follows: Inhibition of Vibrio cholerae beta carbonic anhydrase incubated for 30 mins prior to testing measured for 10 to 100 secs by phenol red-based stopped-flow CO2 hydration assay. In a few lines:
as §1

Assay [3] is described as follows: Inhibition of Vibrio cholerae gamma carbonic anhydrase incubated for 30 mins prior to testing measured for 10 to 100 secs by phenol red-based stopped-flow CO2 hydration assay. In a few lines: as §1

The Ki is the dissociation constant of the complex between target and ligand, obtained from inhibition or displacement. The low end stands for tighter binding, the high end for weaker binding.

Regarding `OB1OCc2cc(F)ccc21` [TAVABOROLE], the results for the Ki in assay [1], in assay [2] and in assay [3] were 157 nM, 97300 nM and 841 nM, respectively.

Consider `O=C(Nc1ccc(F)cc1)Nc1ccc2c(c1)B(O)OC2`, for which the Ki in assay [1] was 48 nM; in assay [2], 28000 nM; in assay [3], 644 nM.

In the case of `O=C(Nc1ccccc1)Nc1ccc2c(c1)B(O)OC2`, the inhibition constant (Ki) was 117 nM in assay [1], 56400 nM in assay [2] and 705 nM in assay [3].

With `Cc1ccc(NC(=S)Nc2ccc3c(c2)B(O)OC3)cc1`, the inhibitory constant (Ki) in assay [1] was 109 nM; in assay [2], 2590 nM; in assay [3], 1760 nM.

For the compound `O=C(Nc1ccc(Cl)cc1)Nc1ccc2c(c1)B(O)OC2`, the Ki in assay [1] was determined as 56 nM; in assay [2] it was 19500 nM; in assay [3] it was 650 nM.

For the compound `OB1OCc2ccc(NC(=S)Nc3ccc4ccccc4c3)cc21`, the inhibition constant (Ki) in assay [1] is 603 nM; in assay [2], 26000 nM; in assay [3] it was 2970 nM.

As for `CC(=O)c1ccc(NC(=O)Nc2ccc3c(c2)B(O)OC3)cc1`, the inhibition constant Ki in assay [1] came out at 103 nM; in assay [2], 65100 nM; in assay [3] it was 1130 nM.

With `Cc1cc(Cl)cc(CNC(=O)Nc2ccc3c(c2)B(O)OC3)c1`, the inhibition constant (Ki) turned out to be 53 nM in assay [1], 61300 nM in assay [2] and 718 nM in assay [3].

In the case of `O=C(Nc1ccc2c(c1)B(O)OC2)Nc1c(Cl)cc(Cl)cc1Cl`, the inhibition constant Ki in assay [1] came out at 76 nM; in assay [2], 84500 nM; in assay [3], 895 nM.

Regarding `OB1OCc2ccc(NC(=S)Nc3ccc(C(F)(F)F)cc3)cc21`, the Ki amounted to 72 nM in assay [1], 1250 nM in assay [2] and 1920 nM in assay [3].

For `O=[N+]([O-])c1ccc2c(c1)B(O)OC2`, the inhibition constant Ki in assay [1] stood at 142 nM; in assay [2], 8870 nM; in assay [3], 818 nM.

As for `OB1OCc2ccc(NC(=S)NCc3ccccc3)cc21`, the Ki in assay [1] came to 96 nM; in assay [2], 30400 nM; in assay [3], 3960 nM.

Consider `OB1OCc2ccc(NC(=S)NCCc3ccccc3)cc21`, for which the Ki is 102 nM in assay [1], 18400 nM in assay [2] and 554 nM in assay [3].

On to `O=C(Nc1ccc(C(F)(F)F)cc1)Nc1ccc2c(c1)B(O)OC2`, for which the Ki in assay [1] stood at 46 nM; in assay [2] it was 55100 nM; in assay [3] it was 957 nM.

`OB1OCc2ccc(NC(=S)Nc3ccc(F)cc3)cc21`: the Ki in assay [1] amounted to 112 nM; in assay [2], 6350 nM; in assay [3], 544 nM.

As to `O=C(NCc1ccccc1)Nc1ccc2c(c1)B(O)OC2`, the Ki in assay [1] was 90 nM; in assay [2], 42100 nM; in assay [3] it was 1870 nM.

In the case of `COc1ccc(NC(=S)Nc2ccc3c(c2)B(O)OC3)cc1`, the inhibition constant (Ki) came out at 165 nM in assay [1], 2300 nM in assay [2] and 874 nM in assay [3].

On to `OB1OCc2ccccc21` [BENZOXABOROLE], for which the inhibition constant Ki in assay [1] was 319 nM; in assay [2], 70300 nM; in assay [3], 2840 nM.

On to `OB1OCc2ccc(NC(=S)NCc3ccco3)cc21`, for which the inhibition constant (Ki) in assay [1] came to 220 nM; in assay [2], 31900 nM; in assay [3], 2000 nM.

Turning to `O=C(NCc1ccco1)Nc1ccc2c(c1)B(O)OC2`, the inhibition constant Ki in assay [1] came to 164 nM; in assay [2], 79900 nM; in assay [3], 1230 nM.

Consider `O=[N+]([O-])c1ccc(NC(=S)Nc2ccc3c(c2)B(O)OC3)cc1`, for which the Ki was found to be 80 nM in assay [1], 933 nM in assay [2] and 687 nM in assay [3].

`COc1ccc(C)cc1NC(=O)Nc1ccc2c(c1)B(O)OC2`: the inhibitory constant (Ki) in assay [1] stood at 556 nM; in assay [2] it was 67300 nM; in assay [3], 410 nM.

On to `OB1OCc2ccc(NC(=S)Nc3ccccc3)cc21`, for which the Ki in assay [1] is 1200 nM; in assay [2], 19100 nM; in assay [3] it was 834 nM.

On to `Nc1ccc2c(c1)B(O)OC2`, for which the values for the inhibitory constant (Ki) in assay [1], in assay [2] and in assay [3] were 165 nM, 21800 nM and 1170 nM, respectively.

The values are drawn from ChEMBL document CHEMBL4725479, “Benzoxaboroles: New Potent Inhibitors of the Carbonic Anhydrases of the Pathogenic Bacterium Vibrio cholerae” (ACS Med Chem Lett, 2020).
